Measurements: ChEMBL document CHEMBL2034932, “2-Anilino-4-(benzimidazol-2-yl)pyrimidines--a multikinase inhibitor scaffold with antiproliferative activity toward cancer cell lines” (Eur J Med Chem, 2012)
Activity calls are given as the source filed them. No cut-off for these calls is given here.

Key:
TK-10 = experiment: Antiproliferative activity against human TK10 cells after 48 hrs by SRB assay; format: functional; settings: TK-10, 48 h
Outline: (§1)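 Run in the NCI screen of about 60 human tumour cell lines. Cells were exposed to compound for 48 h at five concentrations from 10^-8 to 10^-4 M, then fixed and stained for protein with sulforhodamine B. Absorbance was read at 515 nm. Percent growth was calculated from time-zero, untreated-control and treated readings, and replicate experiments were averaged.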

SW-620 = experiment: Antiproliferative activity against human SW620 cells after 48 hrs by SRB assay; format: functional; settings: SW-620, 48 h; outline: as §1
UACC-257 = experiment: Antiproliferative activity against human UACC257 cells after 48 hrs by SRB assay; format: functional; settings: UACC-257, 48 h; outline: as §1
MCF7 = experiment: Antiproliferative activity against human MCF7 cells after 48 hrs by SRB assay; format: functional; settings: MCF7, 48 h; outline: as §1
CAKI-1 = experiment: Antiproliferative activity against human CAKI-1 cells after 48 hrs by SRB assay; format: functional; settings: CAKI-1, 48 h; outline: as §1
HT-29 = experiment: Antiproliferative activity against human HT-29 cells after 48 hrs by SRB assay; format: functional; settings: HT-29, 48 h; outline: as §1
MDA-MB-435 = experiment: Antiproliferative activity against human MDA-MB-435 cells after 48 hrs by SRB assay; format: functional; settings: MDA-MB-435, 48 h; outline: as §1
EKVX = experiment: Antiproliferative activity against human EKVX cells after 48 hrs by SRB assay; format: functional; outline: as §1
SNB-19 = experiment: Antiproliferative activity against human SNB19 cells after 48 hrs by SRB assay; format: functional; settings: SNB-19, 48 h; outline: as §1
OVCAR-3 = experiment: Antiproliferative activity against human OVCAR3 cells after 48 hrs by SRB assay; format: functional; settings: OVCAR-3, 48 h; outline: as §1
[1] = target: Serine/threonine-protein kinase N1 (Homo sapiens) (UniProt Q16512); experiment: Inhibition of recombinant PRK1 at <10 uM by radiometric kinase assay
Outline: (§2)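 Recombinant kinases were tested in a radiometric 33P-ATP assay in 60 mM HEPES-NaOH pH 7.5 with 3 mM MgCl2 and 3 mM MnCl2, with compound added in 10% DMSO. Incubation was 80 min at 30 °C, stopped with 2% phosphoric acid and washed. 33P incorporation was scintillation-counted, and activity was scaled between no-enzyme and no-inhibitor controls.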

Focal adhesion kinase 1 [2] = target: T1, Focal adhesion kinase 1 (Homo sapiens, UniProt Q05397); experiment: Inhibition of recombinant FAK using poly(Glu,Tyr)4 as substrate assessed as inhibition of [33P]Phosphate incorporation into substrate after 80 mins by scintillation counting
[3] = target: Tyrosine-protein kinase receptor UFO (Homo sapiens) (UniProt P30530); experiment: Inhibition of recombinant AXL at <10 uM by radiometric kinase assay; outline: as §2
[4] = target: Hepatocyte growth factor receptor (Homo sapiens) (UniProt P08581); experiment: Inhibition of recombinant MET at <10 uM by radiometric kinase assay; outline: as §2
[5] = target: T2, RAC-alpha serine/threonine-protein kinase (Homo sapiens, UniProt P31749); experiment: Inhibition of recombinant AKT1 using GSK3 as substrate assessed as inhibition of [33P]Phosphate incorporation into substrate at <10 uM after 80 mins by scintillation counting
Outline: (§3)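 Recombinant AKT1 was assayed radiometrically with [33P]-ATP (about 5×10^5 cpm/well) and GSK3(14-27) substrate at 2000 ng/50 µL. Buffer was 60 mM HEPES-NaOH pH 7.5 with 3 mM MgCl2 and 3 mM MnCl2, and compound was added in 10% DMSO. After 80 min at 30 °C the reaction was stopped with 2% phosphoric acid, washed with 0.9% NaCl and 33P incorporation counted by scintillation. Residual activity was set against no-enzyme and no-inhibitor controls.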

[6] = target: Proto-oncogene tyrosine-protein kinase Src (Homo sapiens) (UniProt P12931); experiment: Inhibition of recombinant SRC at <10 uM by radiometric kinase assay; outline: as §2
[7] = target: T3, Vascular endothelial growth factor receptor 2 (Homo sapiens, UniProt P35968); experiment: Inhibition of recombinant VEGFR2 using poly(Glu,Tyr)4 as substrate assessed as inhibition of [33P]Phosphate incorporation into substrate at <10 uM after 80 mins by scintillation counting
Outline: (§4)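 FAK and VEGF-R2 were each tested as recombinant kinase with poly(Glu,Tyr)4:1 substrate at 125 ng/50 µL and [33P]-ATP (about 5×10^5 cpm/well). Buffer was 60 mM HEPES-NaOH pH 7.5 with 3 mM MgCl2 and 3 mM MnCl2. Reactions ran 80 min at 30 °C and were quenched with 2% phosphoric acid and washed with 0.9% NaCl. Scintillation counts were normalised between no-enzyme and uninhibited controls.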

[8] = target: T4, Serine/threonine-protein kinase PLK1 (Homo sapiens, UniProt P53350); experiment: Inhibition of recombinant PLK1 using RBERCHKtide as substrate assessed as inhibition of [33P]Phosphate incorporation into substrate at <10 uM after 80 mins by scintillation counting
Outline: (§5)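 PLK1 (recombinant) was phosphorylating RBER-CHKtide at 2000 ng/50 µL with [33P]-ATP (about 5×10^5 cpm/well). Buffer was 60 mM HEPES-NaOH pH 7.5 with 3 mM MgCl2 and 3 mM MnCl2. After 80 min at 30 °C, 2% phosphoric acid stopped the reaction and wells were washed with saline. Incorporated 33P was counted, with residual activity relative to enzyme-free and inhibitor-free controls.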

[9] = target: T3, Vascular endothelial growth factor receptor 2; experiment: Inhibition of recombinant VEGFR2 using poly(Glu,Tyr)4 as substrate assessed as inhibition of [33P]Phosphate incorporation into substrate after 80 mins by scintillation counting
[10] = target: Insulin-like growth factor 1 receptor (Homo sapiens) (UniProt P08069); experiment: Inhibition of recombinant IGF1R at <10 uM by radiometric kinase assay; outline: as §2
[11] = target: T2, RAC-alpha serine/threonine-protein kinase; experiment: Inhibition of recombinant AKT1 using GSK3 as substrate assessed as inhibition of [33P]Phosphate incorporation into substrate after 80 mins by scintillation counting
Outline: as §3, with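 “scintillation.” for “scintillation. Residual activity was set against no-enzyme and no-inhibitor controls.”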

[12] = target: T5, NUAK family SNF1-like kinase 1 (Homo sapiens) (UniProt O60285); experiment: Inhibition of recombinant ARK5 at <10 uM by radiometric kinase assay; outline: as §2
T5 sequence (whole entry): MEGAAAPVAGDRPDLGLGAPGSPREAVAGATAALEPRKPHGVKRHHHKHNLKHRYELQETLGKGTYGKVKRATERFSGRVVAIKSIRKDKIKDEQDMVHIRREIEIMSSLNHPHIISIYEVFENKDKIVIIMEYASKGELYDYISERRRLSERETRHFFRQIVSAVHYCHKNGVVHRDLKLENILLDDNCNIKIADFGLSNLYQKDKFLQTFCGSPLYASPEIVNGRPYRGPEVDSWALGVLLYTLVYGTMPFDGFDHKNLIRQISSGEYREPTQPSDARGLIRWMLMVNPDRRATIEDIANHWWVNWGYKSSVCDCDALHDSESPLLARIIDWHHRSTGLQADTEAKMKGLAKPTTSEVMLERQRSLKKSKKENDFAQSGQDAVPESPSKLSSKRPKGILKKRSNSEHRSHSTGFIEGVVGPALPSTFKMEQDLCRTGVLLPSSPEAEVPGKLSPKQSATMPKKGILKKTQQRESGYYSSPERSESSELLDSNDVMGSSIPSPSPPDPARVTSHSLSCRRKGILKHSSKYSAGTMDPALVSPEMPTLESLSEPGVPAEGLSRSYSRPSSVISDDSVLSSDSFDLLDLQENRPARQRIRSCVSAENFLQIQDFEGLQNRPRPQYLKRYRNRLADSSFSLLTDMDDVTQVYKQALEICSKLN

Focal adhesion kinase 1 [13] = target: T1, Focal adhesion kinase 1; experiment: Inhibition of recombinant FAK using poly(Glu,Tyr)4 as substrate assessed as inhibition of [33P]Phosphate incorporation into substrate at <10 uM after 80 mins by scintillation counting; outline: as §4
[14] = target: T4, Serine/threonine-protein kinase PLK1; experiment: Inhibition of recombinant PLK1 using RBERCHKtide as substrate assessed as inhibition of [33P]Phosphate incorporation into substrate after 80 mins by scintillation counting; outline: as §5
Aurora kinase B [15] = target: T6, Aurora kinase B (Homo sapiens, UniProt Q96GD4); experiment: Inhibition of recombinant Aurora B using tetra(LRRWSLG) as substrate assessed as inhibition of [33P]Phosphate incorporation into substrate after 80 mins by scintillation counting
Aurora kinase B [16] = target: T6, Aurora kinase B; experiment: Inhibition of recombinant Aurora B using tetra(LRRWSLG) as substrate assessed as inhibition of [33P]Phosphate incorporation into substrate at <10 uM after 80 mins by scintillation counting
Outline: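 Recombinant Aurora B was assayed with [33P]-ATP (about 5×10^5 cpm/well) and tetra(LRRWSLG) substrate at 500 ng/50 µL. Buffer was 60 mM HEPES-NaOH pH 7.5 with 3 mM MgCl2 and 3 mM MnCl2. Incubation ran 80 min at 30 °C and was stopped with 2% phosphoric acid, then washed with saline. Bound 33P was counted by scintillation, with activity normalised to no-enzyme (0%) and no-inhibitor (100%) controls.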

T3 sequence (P35968 whole entry): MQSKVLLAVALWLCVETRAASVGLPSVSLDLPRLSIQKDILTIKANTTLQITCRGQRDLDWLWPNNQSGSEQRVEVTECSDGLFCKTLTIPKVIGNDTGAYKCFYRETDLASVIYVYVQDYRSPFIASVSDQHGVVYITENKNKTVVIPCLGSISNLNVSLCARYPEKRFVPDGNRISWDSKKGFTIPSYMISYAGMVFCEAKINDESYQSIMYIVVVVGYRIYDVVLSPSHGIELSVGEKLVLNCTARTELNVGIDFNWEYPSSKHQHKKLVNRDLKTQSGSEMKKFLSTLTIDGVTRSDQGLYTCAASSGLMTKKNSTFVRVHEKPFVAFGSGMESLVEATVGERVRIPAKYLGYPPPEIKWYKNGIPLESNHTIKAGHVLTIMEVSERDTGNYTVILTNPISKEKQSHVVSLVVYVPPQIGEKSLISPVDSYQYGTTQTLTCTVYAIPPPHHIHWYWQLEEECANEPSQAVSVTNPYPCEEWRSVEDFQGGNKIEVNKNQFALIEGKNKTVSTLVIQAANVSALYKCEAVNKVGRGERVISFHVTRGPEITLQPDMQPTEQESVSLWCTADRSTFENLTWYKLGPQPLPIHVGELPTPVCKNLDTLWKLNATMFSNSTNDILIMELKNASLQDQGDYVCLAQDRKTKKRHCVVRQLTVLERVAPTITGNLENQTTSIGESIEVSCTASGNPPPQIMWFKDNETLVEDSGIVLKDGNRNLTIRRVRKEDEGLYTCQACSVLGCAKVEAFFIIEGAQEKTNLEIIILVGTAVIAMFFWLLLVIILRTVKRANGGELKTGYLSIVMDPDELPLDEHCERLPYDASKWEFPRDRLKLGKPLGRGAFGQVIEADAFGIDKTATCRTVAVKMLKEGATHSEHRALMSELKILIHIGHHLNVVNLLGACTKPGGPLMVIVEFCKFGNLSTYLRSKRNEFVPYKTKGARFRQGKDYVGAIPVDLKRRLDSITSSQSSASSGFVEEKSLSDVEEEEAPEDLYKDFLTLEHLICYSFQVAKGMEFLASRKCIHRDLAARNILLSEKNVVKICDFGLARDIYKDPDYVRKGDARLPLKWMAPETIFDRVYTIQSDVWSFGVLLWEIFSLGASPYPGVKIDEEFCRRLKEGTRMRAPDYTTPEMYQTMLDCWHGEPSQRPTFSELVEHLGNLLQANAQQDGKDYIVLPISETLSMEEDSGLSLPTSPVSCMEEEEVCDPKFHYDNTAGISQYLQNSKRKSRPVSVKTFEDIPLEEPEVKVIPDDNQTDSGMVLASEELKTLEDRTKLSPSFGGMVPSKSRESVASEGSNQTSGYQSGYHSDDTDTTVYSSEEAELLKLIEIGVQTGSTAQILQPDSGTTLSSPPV
Sequence of Serine/threonine-protein kinase N1 (Homo sapiens) (Q16512 2-942 limits assumed): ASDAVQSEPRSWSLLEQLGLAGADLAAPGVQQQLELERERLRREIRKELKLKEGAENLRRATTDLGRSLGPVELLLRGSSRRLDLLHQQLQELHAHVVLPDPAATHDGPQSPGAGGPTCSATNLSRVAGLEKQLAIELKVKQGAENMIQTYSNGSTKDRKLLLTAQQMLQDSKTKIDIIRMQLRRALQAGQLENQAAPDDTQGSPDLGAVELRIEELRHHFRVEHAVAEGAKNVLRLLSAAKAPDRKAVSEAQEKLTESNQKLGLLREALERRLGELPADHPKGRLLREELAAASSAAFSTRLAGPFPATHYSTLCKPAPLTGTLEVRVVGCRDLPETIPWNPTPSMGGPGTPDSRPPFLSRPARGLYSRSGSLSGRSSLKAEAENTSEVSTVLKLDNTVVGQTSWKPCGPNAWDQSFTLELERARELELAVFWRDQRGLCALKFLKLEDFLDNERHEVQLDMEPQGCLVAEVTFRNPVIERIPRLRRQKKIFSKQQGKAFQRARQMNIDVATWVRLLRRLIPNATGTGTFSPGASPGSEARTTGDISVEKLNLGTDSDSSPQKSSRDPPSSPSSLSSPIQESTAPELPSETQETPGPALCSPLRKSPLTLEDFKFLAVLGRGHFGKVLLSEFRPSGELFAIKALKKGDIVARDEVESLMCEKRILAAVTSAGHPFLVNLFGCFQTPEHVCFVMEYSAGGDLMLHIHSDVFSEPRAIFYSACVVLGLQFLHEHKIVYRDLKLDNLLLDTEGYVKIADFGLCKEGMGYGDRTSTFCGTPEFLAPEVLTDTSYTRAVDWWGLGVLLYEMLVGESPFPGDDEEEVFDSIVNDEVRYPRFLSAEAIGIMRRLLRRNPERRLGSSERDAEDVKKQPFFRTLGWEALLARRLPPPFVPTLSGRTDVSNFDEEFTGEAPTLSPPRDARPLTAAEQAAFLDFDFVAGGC
T4 sequence (P53350 whole entry): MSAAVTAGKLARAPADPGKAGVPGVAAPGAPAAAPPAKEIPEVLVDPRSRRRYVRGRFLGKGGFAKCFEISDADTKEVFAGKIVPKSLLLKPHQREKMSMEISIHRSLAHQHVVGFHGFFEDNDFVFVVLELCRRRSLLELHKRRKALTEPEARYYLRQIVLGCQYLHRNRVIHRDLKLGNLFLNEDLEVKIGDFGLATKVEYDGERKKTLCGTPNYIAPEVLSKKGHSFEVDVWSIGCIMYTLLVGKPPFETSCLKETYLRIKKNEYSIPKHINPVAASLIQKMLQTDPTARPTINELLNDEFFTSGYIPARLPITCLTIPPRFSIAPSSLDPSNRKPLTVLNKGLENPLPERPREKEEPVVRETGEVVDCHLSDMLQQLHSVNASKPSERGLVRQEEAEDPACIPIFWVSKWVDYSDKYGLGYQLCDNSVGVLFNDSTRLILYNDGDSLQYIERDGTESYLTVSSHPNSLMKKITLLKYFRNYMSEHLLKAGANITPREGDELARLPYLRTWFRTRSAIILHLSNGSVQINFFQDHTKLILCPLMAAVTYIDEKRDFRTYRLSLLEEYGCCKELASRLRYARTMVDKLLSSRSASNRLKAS
Sequence of Tyrosine-protein kinase receptor UFO (Homo sapiens) (P30530 whole entry): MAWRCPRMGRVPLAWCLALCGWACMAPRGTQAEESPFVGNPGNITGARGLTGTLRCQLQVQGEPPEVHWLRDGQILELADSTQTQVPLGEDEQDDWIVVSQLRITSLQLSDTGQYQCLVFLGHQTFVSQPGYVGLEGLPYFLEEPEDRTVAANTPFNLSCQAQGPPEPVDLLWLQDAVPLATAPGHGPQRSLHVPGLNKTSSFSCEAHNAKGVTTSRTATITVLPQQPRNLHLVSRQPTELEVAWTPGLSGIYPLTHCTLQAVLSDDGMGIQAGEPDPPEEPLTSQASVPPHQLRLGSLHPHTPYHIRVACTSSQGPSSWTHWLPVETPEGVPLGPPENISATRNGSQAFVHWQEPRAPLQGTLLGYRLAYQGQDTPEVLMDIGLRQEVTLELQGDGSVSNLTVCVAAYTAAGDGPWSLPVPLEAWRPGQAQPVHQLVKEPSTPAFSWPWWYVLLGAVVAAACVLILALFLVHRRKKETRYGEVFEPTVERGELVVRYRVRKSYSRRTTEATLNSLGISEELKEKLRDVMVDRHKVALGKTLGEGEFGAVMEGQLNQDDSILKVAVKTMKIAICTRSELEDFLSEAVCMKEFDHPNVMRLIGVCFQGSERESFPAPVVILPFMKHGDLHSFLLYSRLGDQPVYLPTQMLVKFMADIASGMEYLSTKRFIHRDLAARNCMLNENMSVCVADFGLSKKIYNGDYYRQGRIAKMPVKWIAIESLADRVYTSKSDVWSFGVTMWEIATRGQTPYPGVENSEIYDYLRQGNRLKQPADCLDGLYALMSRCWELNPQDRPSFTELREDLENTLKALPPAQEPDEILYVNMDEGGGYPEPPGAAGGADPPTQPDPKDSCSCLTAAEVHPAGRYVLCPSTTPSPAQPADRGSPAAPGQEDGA
T6 sequence (Q96GD4 whole entry): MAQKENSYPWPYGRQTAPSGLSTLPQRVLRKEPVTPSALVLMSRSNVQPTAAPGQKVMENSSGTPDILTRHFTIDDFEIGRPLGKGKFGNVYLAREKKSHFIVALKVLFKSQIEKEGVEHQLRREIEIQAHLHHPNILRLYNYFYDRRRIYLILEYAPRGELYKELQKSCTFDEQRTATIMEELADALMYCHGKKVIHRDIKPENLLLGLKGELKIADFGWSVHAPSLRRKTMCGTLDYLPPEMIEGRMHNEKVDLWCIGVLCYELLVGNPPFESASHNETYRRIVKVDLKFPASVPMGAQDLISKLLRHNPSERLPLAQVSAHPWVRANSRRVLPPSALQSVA
Sequence of Proto-oncogene tyrosine-protein kinase Src (Homo sapiens) (P12931 2-536 limits assumed): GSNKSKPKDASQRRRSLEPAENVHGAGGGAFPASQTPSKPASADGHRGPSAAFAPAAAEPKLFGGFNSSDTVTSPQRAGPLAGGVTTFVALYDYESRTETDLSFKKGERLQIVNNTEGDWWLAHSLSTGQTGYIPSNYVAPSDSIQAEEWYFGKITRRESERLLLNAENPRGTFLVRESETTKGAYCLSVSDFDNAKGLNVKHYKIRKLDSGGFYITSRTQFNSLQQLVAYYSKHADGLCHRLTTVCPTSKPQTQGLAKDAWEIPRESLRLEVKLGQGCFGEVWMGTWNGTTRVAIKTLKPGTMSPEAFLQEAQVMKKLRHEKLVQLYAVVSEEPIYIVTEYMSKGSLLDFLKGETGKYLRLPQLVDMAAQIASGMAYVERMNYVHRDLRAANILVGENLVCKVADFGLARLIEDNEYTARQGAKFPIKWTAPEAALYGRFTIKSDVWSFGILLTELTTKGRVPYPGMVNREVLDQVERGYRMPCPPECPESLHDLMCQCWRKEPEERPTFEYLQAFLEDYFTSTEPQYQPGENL

CCN(CC)CCNC(=O)c1c(C)[nH]c(/C=C2\C(=O)Nc3ccc(F)cc32)c1C [SUNITINIB]
GI50 (TK-10): 6.3 µM | GI50 (SW-620): 1.3 µM | GI50 (UACC-257): 4 µM | GI50 (MCF7): 2 µM | GI50 (CAKI-1): 0.63 µM | GI50 (HT-29): 1.6 µM | GI50 (MDA-MB-435): 2 µM | GI50 (EKVX): 7.9 µM | GI50 (SNB-19): 10 µM | GI50 (OVCAR-3): 3.2 µM

Cn1c(-c2ccnc(Nc3ccc(Cl)cc3)n2)nc2ccccc21
inhibition [1]: inactive | IC50 (Focal adhesion kinase 1 [2]): 69 µM | inhibition [3]: inactive | inhibition [4]: inactive | inhibition [5]: inactive | inhibition [6]: inactive | inhibition [7]: inactive | inhibition [8]: inactive | IC50 [9]: 38 µM | inhibition [10]: inactive | IC50 [11]: 41 µM | inhibition [12]: inactive | inhibition (Focal adhesion kinase 1 [13]): inactive

Cn1c(-c2ccnc(Nc3ccc(O)c(Cl)c3)n2)nc2ccccc21
IC50 (Focal adhesion kinase 1 [2]): 10.4 µM | IC50 [14]: 6 µM | IC50 [9]: 7.5 µM | IC50 [11]: > 100 µM | IC50 (Aurora kinase B [15]): 7 µM

Cc1ccc(Nc2nccc(-c3nc4ccccc4n3C)n2)cc1
inhibition [1]: inactive | IC50 (Focal adhesion kinase 1 [2]): 58 µM | inhibition [3]: inactive | inhibition [4]: inactive | inhibition [5]: inactive | inhibition [6]: inactive | inhibition [7]: inactive | inhibition [8]: inactive | IC50 [9]: 25 µM | inhibition [10]: inactive | inhibition [12]: inactive | inhibition (Focal adhesion kinase 1 [13]): inactive

Cn1c(-c2ccnc(Nc3ccccc3)n2)nc2ccccc21
inhibition [1]: inactive | IC50 (Focal adhesion kinase 1 [2]): 38 µM | inhibition [3]: inactive | inhibition [4]: inactive | inhibition [5]: inactive | inhibition [6]: inactive | inhibition [7]: inactive | IC50 [14]: 60 µM | inhibition [8]: inactive | IC50 [9]: 13.4 µM | inhibition (Aurora kinase B [16]): inactive | inhibition [10]: inactive | IC50 [11]: > 100 µM | inhibition [12]: inactive | IC50 (Aurora kinase B [15]): > 100 µM | inhibition (Focal adhesion kinase 1 [13]): inactive

Cn1c(-c2ccnc(Nc3cccc(O)c3)n2)nc2ccccc21
IC50 (Focal adhesion kinase 1 [2]): 5.2 µM | IC50 [14]: 3.7 µM | IC50 [9]: 3.2 µM | IC50 [11]: > 100 µM | IC50 (Aurora kinase B [15]): 5.5 µM

Cn1c(=O)c2ccc(-c3nc4ccccc4n3C)nc2n(C)c1=O
inhibition [1]: inactive | IC50 (Focal adhesion kinase 1 [2]): 92 µM | inhibition [3]: inactive | inhibition [4]: inactive | inhibition [5]: inactive | inhibition [6]: inactive | inhibition [7]: inactive | inhibition [8]: inactive | IC50 [9]: 85 µM | inhibition [10]: inactive | inhibition [12]: inactive | inhibition (Focal adhesion kinase 1 [13]): inactive

Cn1c(-c2ccnc(Nc3ccc(O)cc3)n2)nc2ccccc21
IC50 (Focal adhesion kinase 1 [2]): 11.4 µM | IC50 [14]: 12 µM | IC50 [9]: 9.2 µM | IC50 [11]: > 100 µM | IC50 (Aurora kinase B [15]): 11.1 µM

Cn1c(-c2ccnc(Nc3ccc(N4CCOCC4)cc3)n2)nc2ccccc21
inhibition [1]: inactive | IC50 (Focal adhesion kinase 1 [2]): 24 µM | inhibition [3]: inactive | inhibition [4]: inactive | inhibition [5]: inactive | inhibition [6]: inactive | inhibition [7]: inactive | IC50 [14]: > 100 µM | inhibition [8]: inactive | IC50 [9]: 69 µM | inhibition (Aurora kinase B [16]): inactive | inhibition [10]: inactive | IC50 [11]: > 100 µM | inhibition [12]: inactive | IC50 (Aurora kinase B [15]): > 100 µM | inhibition (Focal adhesion kinase 1 [13]): inactive

COc1ccc(Nc2nccc(-c3nc4ccccc4n3C)n2)cc1
inhibition [1]: inactive | IC50 (Focal adhesion kinase 1 [2]): 27 µM | inhibition [3]: inactive | inhibition [4]: inactive | inhibition [5]: inactive | inhibition [6]: inactive | inhibition [7]: inactive | IC50 [14]: 15 µM | inhibition [8]: inactive | IC50 [9]: 44 µM | inhibition (Aurora kinase B [16]): inactive | inhibition [10]: inactive | IC50 [11]: 75 µM | inhibition [12]: inactive | IC50 (Aurora kinase B [15]): 62 µM | inhibition (Focal adhesion kinase 1 [13]): inactive

CCOc1ccc(Nc2nccc(-c3nc4ccccc4n3C)n2)cc1
inhibition [1]: inactive | IC50 (Focal adhesion kinase 1 [2]): > 100 µM | inhibition [3]: inactive | inhibition [4]: inactive | inhibition [5]: inactive | inhibition [6]: inactive | inhibition [7]: inactive | IC50 [14]: > 100 µM | inhibition [8]: inactive | IC50 [9]: > 100 µM | inhibition (Aurora kinase B [16]): inactive | inhibition [10]: inactive | IC50 [11]: > 100 µM | inhibition [12]: inactive | IC50 (Aurora kinase B [15]): > 100 µM | inhibition (Focal adhesion kinase 1 [13]): inactive
